Source: ChEMBL document CHEMBL2203269, “Target-Activated Prodrugs (TAPs) for the Autoregulated Inhibition of MMP12” (ACS Med Chem Lett, 2012)
Residues, ends and D or L forms follow the SMILES beside them. *: point of attachment. Benzenesulfonyl(4-Ph) = O=S(=O)(c1ccc(-c2ccccc2)cc1)*; Benzenesulfonyl(4-OMe) = COc1ccc(S(=O)(=O)*)cc1

Experiments:
[1] = target: Macrophage metalloelastase (Homo sapiens, UniProt P39900); test: Inhibition of human MMP12 by FRET reporter assay
Procedure, shortened: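 Recombinant human MMP12 activity was read with the fluorogenic FRET reporter substrate LaRee5. Inhibition constants were reported as IC50.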

[2] = Half life in TCN buffer at pH 7.5; format: physicochemical
Procedure, shortened: (§1)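 Compounds incubated without enzyme in TCN buffer, pH 7.5, at 37 °C. Spontaneous hydrolysis of the N-acylated sulfonamide was followed by HPLC over time, and half-lives (h) were derived from the traces.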

[3] = Stability of compound in heat inactivated fetal calf serum; format: ADME; settings: cattle
[4] = Stability of compound in fetal calf serum; format: ADME; settings: cattle
[5] = Drug metabolism in TCN buffer assessed as hydrolysis at pH 7.5; format: physicochemical; procedure, shortened: as §1

Sequence of Macrophage metalloelastase (P39900 whole entry): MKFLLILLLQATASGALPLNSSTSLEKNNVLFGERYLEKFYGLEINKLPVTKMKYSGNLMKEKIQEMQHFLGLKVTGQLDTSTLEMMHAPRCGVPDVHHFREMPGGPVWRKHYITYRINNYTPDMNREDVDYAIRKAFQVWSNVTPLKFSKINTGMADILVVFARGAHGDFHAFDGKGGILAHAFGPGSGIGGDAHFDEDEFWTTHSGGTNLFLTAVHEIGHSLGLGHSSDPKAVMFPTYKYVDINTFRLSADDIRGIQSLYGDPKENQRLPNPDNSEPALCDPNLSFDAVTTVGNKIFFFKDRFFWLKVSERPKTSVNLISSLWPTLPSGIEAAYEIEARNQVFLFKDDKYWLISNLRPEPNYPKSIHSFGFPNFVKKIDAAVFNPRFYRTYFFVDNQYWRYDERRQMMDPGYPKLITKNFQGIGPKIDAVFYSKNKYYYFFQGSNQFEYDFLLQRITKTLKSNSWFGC

| SMILES | IC50 [1] [µM] | half-life [2] [h] | other results |
| --- | --- | --- | --- |
| O=C(O)CNS(=O)(=O)c1ccc(-c2ccccc2)cc1 | 0.29 |  |  |
| CC(C)C[C@H](NC(=O)[C@@H]1CCCN1C(=O)OCc1ccccc1)C(=O)N(CC(=O)O)S(=O)(=O)c1ccc(-c2ccccc2)cc1 | 13 | 27 | Stability [3]: Stable; Stability [4]: Stable |
| COc1ccc(S(=O)(=O)N(CC(=O)N[C@@H](CC(C)C)C(=O)N[C@@H](CCC(=O)O)C(=O)N[C@@H](CCC(=O)O)C(=O)N[C@@H](C)C(N)=O)C(=O)[C@H](CC(C)C)NC(=O)[C@@H]2CCCN2C(=O)OCc2ccccc2)cc1 |  | 28 |  |
| COc1ccc(S(=O)(=O)N(CC(=O)N[C@@H](CC(C)C)C(=O)N[C@@H](CCC(=O)O)C(=O)N[C@@H](CCC(=O)O)C(=O)N[C@@H](C)C(N)=O)C(=O)CNC(=O)[C@@H]2CCCN2C(=O)OCc2ccccc2)cc1 |  | 6.4 |  |
| COc1ccc(S(=O)(=O)NCC(=O)N[C@@H](CC(C)C)C(=O)N[C@@H](CCC(=O)O)C(=O)N[C@@H](CCC(=O)O)C(=O)N[C@@H](C)C(N)=O)cc1 ({Benzenesulfonyl(4-OMe)}-GLEEA-NH2) |  |  | Drug metabolism [5]: Not Active |
| COc1ccc(S(=O)(=O)N(CC(=O)O)C(=O)CNC(=O)[C@H](CC(C)C)NC(=O)[C@@H]2CCCN2C(=O)OCc2ccccc2)cc1 |  | 27 |  |
| COc1ccc(S(=O)(=O)N(CC(=O)O)C(=O)[C@H](CC(C)C)NC(=O)[C@@H]2CCCN2C(=O)OCc2ccccc2)cc1 |  | 77 |  |
| CC(C)C[C@H](NC(=O)CNS(=O)(=O)c1ccc(-c2ccccc2)cc1)C(=O)N[C@@H](CCC(=O)O)C(=O)N[C@@H](CCC(=O)O)C(=O)N[C@@H](C)C(N)=O ({Benzenesulfonyl(4-Ph)}-GLEEA-NH2) | 48 |  | Drug metabolism [5]: Not Active |
| CC(C)C[C@H](NC(=O)CN(C(=O)[C@H](CC(C)C)NC(=O)[C@@H]1CCCN1C(=O)OCc1ccccc1)S(=O)(=O)c1ccc(-c2ccccc2)cc1)C(=O)N[C@@H](CCC(=O)O)C(=O)N[C@@H](CCC(=O)O)C(=O)N[C@@H](C)C(N)=O |  | 5.1 | Stability [3]: Stable; Stability [4]: Stable |
